Test results: ChEMBL document CHEMBL1157357, “Inhibition of siderophore biosynthesis in Mycobacterium tuberculosis with nucleoside bisubstrate analogues: structure-activity relationships of the nucleobase domain of 5'-O-[N-(salicyl)sulfamoyl]adenosine” (J Med Chem, 2008)
In brackets after ≈: the same amount, converted by molar mass. Activity calls are given as the source filed them. The rule behind the calls is not given here.

Key:
[1] = biological target: T1, Salicyl-AMP ligase / salicyl-S-ArCP synthetase (Mycobacterium tuberculosis, UniProt P71716); assay: Inhibition of Mycobacterium tuberculosis recombinant MbtA expressed in Escherichia coli by ATP-PPi exchange assay; details: read-out: Ki(app)
T1 sequence (P71716 whole entry): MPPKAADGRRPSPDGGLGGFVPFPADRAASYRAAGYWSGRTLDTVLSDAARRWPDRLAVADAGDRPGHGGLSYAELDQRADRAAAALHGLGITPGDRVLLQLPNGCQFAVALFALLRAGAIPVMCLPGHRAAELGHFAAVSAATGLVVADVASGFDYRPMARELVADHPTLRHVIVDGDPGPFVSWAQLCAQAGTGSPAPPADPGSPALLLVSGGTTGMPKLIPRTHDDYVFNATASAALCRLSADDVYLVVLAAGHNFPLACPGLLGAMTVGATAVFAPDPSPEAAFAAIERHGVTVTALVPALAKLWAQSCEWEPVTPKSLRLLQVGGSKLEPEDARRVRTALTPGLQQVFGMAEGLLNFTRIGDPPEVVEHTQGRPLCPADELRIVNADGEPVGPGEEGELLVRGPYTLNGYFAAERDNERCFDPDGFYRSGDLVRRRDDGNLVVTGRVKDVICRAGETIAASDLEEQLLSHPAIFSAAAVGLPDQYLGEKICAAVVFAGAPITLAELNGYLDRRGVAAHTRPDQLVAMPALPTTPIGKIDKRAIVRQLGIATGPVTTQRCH

[2] = test system: Mycobacterium tuberculosis; assay: Antitubercular activity against Mycobacterium tuberculosis H37Rv in iron-deficient GAST medium after 10 to 14 days by broth dilution method; format: functional
In short: (§1)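 MIC99 by broth microdilution in quadruplicate in GAST, either iron-deficient or supplemented with 200 µM FeCl3. Compounds were added from DMSO stocks, with DMSO-treated controls. Inoculum was 10⁴-10⁵ cells/assay, incubation 37 °C for 10-14 days, and growth read as OD620. MIC99 is the lowest concentration completely inhibiting observable growth.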

[3] = test system: Mycobacterium tuberculosis; assay: Antitubercular activity against Mycobacterium tuberculosis H37Rv in iron-replete GAST medium after 10 to 14 days by broth dilution method; format: functional; in short: as §1
[4] = test system: Mycobacterium tuberculosis; assay: Ratio of MIC99 for Mycobacterium tuberculosis H37Rv in iron-replete GAST medium to MIC99 for Mycobacterium tuberculosis H37Rv in iron-deficient GAST medium; format: functional
Vero = assay: Cytotoxicity against african green money Vero cells after 48 hrs by MTT assay; format: cell-based; details: Chlorocebus sabaeus
[5] = Therapeutic index, ratio of IC50 for african green money Vero cells to MIC99 for Mycobacterium tuberculosis H37Rv; format: cell-based; details: monkey
Oryctolagus cuniculus = organism: Oryctolagus cuniculus; assay: Inhibition of protein synthesis in T7 coupled rabbit reticulocyte system by luciferase based translation assay; format: functional

Compound | Ki [1] | MIC99 [2] | MIC99 [3] | Ratio [4] | IC50 (Vero) | selectivity ratio [5] | Activity (Oryctolagus cuniculus)
CCN(CC)CC.Nc1ncnc2c1ccn2[C@@H]1O[C@H](COS(=O)(=O)NC(=O)c2ccccc2O)[C@@H](O)[C@H]1O | 24.3 nM | 6.25 µM | 50 µM | 8 | > 100000 nM | – | –
CCCNc1ncnc2c1ncn2[C@@H]1O[C@H](COS(=O)(=O)NC(=O)c2ccccc2O)[C@@H](O)[C@H]1O.CCN(CC)CC | 3.5 nM | 0.39 µM | 1.56 µM | 4 | > 100000 nM | – | –
CCN(CC)CC.Nc1cccc2c1ccn2C1CC(COS(=O)(=O)NC(=O)c2ccccc2O)[C@@H](O)[C@H]1O (single isomer, unassigned) | 20.1 nM | 6.25 µM | 50 µM | 8 | > 100000 nM | – | –
Nc1nc(-c2cccc(-c3ccccc3)c2)nc2c1ncn2[C@@H]1O[C@H](COS(=O)(=O)NC(=O)c2ccccc2O)[C@@H](O)[C@H]1O | 1.4 nM | 25 µM (≈ 15.5 µg/mL) | > 50 µM | – | > 100000 nM | – | –
CCN(CC)CC.Nc1nc(C#Cc2ccccc2)nc2c1ncn2[C@@H]1O[C@H](COS(=O)(=O)NC(=O)c2ccccc2O)[C@@H](O)[C@H]1O | 0.4 nM | 0.049 µM | 0.39 µM | 8 | > 100000 nM | > 2000 | –
Nc1ncnc2c1nc(N)n2[C@@H]1O[C@H](COS(=O)(=O)NC(=O)c2ccccc2O)[C@@H](O)[C@H]1O | 183000 nM | > 50 µM | > 50 µM | – | > 100000 nM | – | –
Nc1ncnc2c1ncn2[C@@H]1O[C@H](COS(N)(=O)=O)[C@@H](O)[C@H]1O | – | – | – | – | – | – | Active
CC(C)Nc1ncnc2c1ncn2[C@@H]1O[C@H](COS(=O)(=O)[N-]C(=O)c2ccccc2O)[C@@H](O)[C@H]1O.[Na+] | 7 nM | 25 µM | > 100 µM | >4 | > 100000 nM | – | –
O=C(NS(=O)(=O)OC[C@H]1O[C@@H](n2cnc3c(NC4CCCC4)ncnc32)[C@H](O)[C@@H]1O)c1ccccc1O | 9410 nM | > 100 µM | > 100 µM | – | > 100000 nM | – | –
CNc1ncnc2c1ncn2[C@@H]1O[C@H](COS(=O)(=O)[N-]C(=O)c2ccccc2O)[C@@H](O)[C@H]1O.[Na+] | 1.6 nM | 0.39 µM | 1.56 µM | 4 | > 100000 nM | – | –
CC(C)CNc1ncnc2c1ncn2[C@@H]1O[C@H](COS(=O)(=O)NC(=O)c2ccccc2O)[C@@H](O)[C@H]1O | 1140 nM | > 100 µM | > 100 µM | – | > 100000 nM | – | –
CCNc1ncnc2c1ncn2[C@@H]1O[C@H](COS(=O)(=O)[N-]C(=O)c2ccccc2O)[C@@H](O)[C@H]1O.[Na+] | 4.4 nM | 0.39 µM | 1.56 µM | 4 | > 100000 nM | – | –
CCN(CC)CC.Nc1nc(I)nc2c1ncn2[C@@H]1O[C@H](COS(=O)(=O)NC(=O)c2ccccc2O)[C@@H](O)[C@H]1O | 3.03 nM | 0.19 µM | 3.12 µM | 16 | > 100000 nM | – | –
CCN(CC)CC.O=C(NS(=O)(=O)OC[C@H]1O[C@@H](n2cnc3c(NC4CC4)ncnc32)[C@H](O)[C@@H]1O)c1ccccc1O | 1.85 nM | 0.098 µM | 6.25 µM | 64 | > 100000 nM | – | –
O=C(NS(=O)(=O)OC[C@H]1O[C@@H](n2cnc3c(NC4CCC4)ncnc32)[C@H](O)[C@@H]1O)c1ccccc1O | 124 nM | > 100 µM | > 100 µM | – | > 100000 nM | – | –
Nc1nc(-c2ccccc2-c2ccccc2)nc2c1ncn2[C@@H]1O[C@H](COS(=O)(=O)NC(=O)c2ccccc2O)[C@@H](O)[C@H]1O | 47 nM | > 50 µM | > 50 µM | – | > 100000 nM | – | –
[N-]=[N+]=Nc1nc2c(N)ncnc2n1[C@@H]1O[C@H](COS(=O)(=O)NC(=O)c2ccccc2O)[C@@H](O)[C@H]1O | 42500 nM | > 50 µM | > 50 µM | – | > 100000 nM | – | –
O=C(NS(=O)(=O)OC[C@H]1O[C@@H](n2cnc3c(=O)[nH]cnc32)[C@H](O)[C@@H]1O)c1ccccc1O | 800 nM | > 100 µM | > 100 µM | – | > 100000 nM | – | –
O=C(NS(=O)(=O)OC[C@H]1O[C@@H](n2cnc3c(NCc4ccccc4)ncnc32)[C@H](O)[C@@H]1O)c1ccccc1O | 8260 nM | > 100 µM | > 100 µM | – | > 100000 nM | – | –
CN(C)c1ncnc2c1ncn2[C@@H]1O[C@H](COS(=O)(=O)NC(=O)c2ccccc2O)[C@@H](O)[C@H]1O | 380 nM | 50 µM (≈ 24.7 µg/mL) | – | – | > 100000 nM | – | –
Nc1nc(-c2ccc(-c3ccccc3)cc2)nc2c1ncn2[C@@H]1O[C@H](COS(=O)(=O)NC(=O)c2ccccc2O)[C@@H](O)[C@H]1O | 0.99 nM | 25 µM (≈ 15.5 µg/mL) | > 50 µM | – | > 100000 nM | – | –
Nc1nc(-c2ccccc2)nc2c1ncn2[C@@H]1O[C@H](COS(=O)(=O)NC(=O)c2ccccc2O)[C@@H](O)[C@H]1O | – | 0.049 µM (≈ 0.0266 µg/mL) | 0.39 µM (≈ 0.212 µg/mL) | – | > 100000 nM | – | –
CCN(CC)CC.Nc1nc(Nc2ccccc2)nc2c1ncn2[C@@H]1O[C@H](COS(=O)(=O)NC(=O)c2ccccc2O)[C@@H](O)[C@H]1O | 0.94 nM | 0.049 µM | 0.39 µM | 8 | > 100000 nM | > 2000 | –
Nc1ncnc2c1nc(Br)n2[C@@H]1O[C@H](COS(=O)(=O)NC(=O)c2ccccc2O)[C@@H](O)[C@H]1O | 2050 nM | > 50 µM | > 50 µM | – | > 100000 nM | – | –
